Bioassay records as filed in PubChem.
Sampled rows, rich in hits. Any-hit rate of the full collection: about 2.6%.
SENP8 block-1 – blocks human SENP8 cleavage of Nedd8 substrate; inhibition, % at 20 µM; recombinant SENP8, Nedd8 substrate fluorescence; actives 0.64% (n = 360,000); in the data active = inhibition mostly above about 40%, no sharp cut-off; inactive = mostly below about 27%
Target sequence (Q96LD8 whole entry, looked up): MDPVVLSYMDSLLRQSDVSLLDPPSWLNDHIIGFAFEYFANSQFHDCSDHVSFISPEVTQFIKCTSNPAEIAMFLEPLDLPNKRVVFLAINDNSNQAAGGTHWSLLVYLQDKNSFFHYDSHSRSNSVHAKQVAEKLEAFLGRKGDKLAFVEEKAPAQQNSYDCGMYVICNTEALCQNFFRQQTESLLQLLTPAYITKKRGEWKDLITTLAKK
SENP6 inh – SENP6 protease inhibition; Q9GZR1; Recombinant SENP6 catalytic domain, aminoluciferin luminescence; inhibition, % at 10 µM; actives 1.8% (n = 330,000); AID 2599;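 active = inhibition above about 50% at the single tested dose, limit read from the data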
SENP7 inh – inhibitors of human SENP7 protease | Q9BQF6 | recombinant SENP7, Z-RLRGG-aminoluciferin luminescence, 40 min | inhibition, % at 5 µM | actives 1.5% (n = 330,000);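 active = inhibition above about 50% at the single test dose, limit read from the data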
SENP1 inh – inhibitors of human SENP1 SUMO protease catalytic domain; actives 0.21% (n = 360,000); AID 624204; recombinant SENP1 catalytic domain, CyPet-SUMO1-YPet FRET cleavage; inhibition, % at 10 µM; Q9P0U3;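 active = inhibition at least 30% at 10 µM, raw YFP signal under a set limit, fluorescence ratio 0.5 to 1.5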
Target sequence (Q9P0U3 419-644 limits assumed): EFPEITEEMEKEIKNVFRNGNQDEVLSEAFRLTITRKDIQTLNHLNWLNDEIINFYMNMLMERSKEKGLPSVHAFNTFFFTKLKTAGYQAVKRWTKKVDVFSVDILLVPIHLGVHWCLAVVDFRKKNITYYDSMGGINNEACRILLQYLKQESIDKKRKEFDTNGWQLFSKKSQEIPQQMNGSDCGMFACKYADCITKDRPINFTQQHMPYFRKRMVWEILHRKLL
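Assay system – human recombinant His6-tagged SENP1 catalytic domain enzyme · Input – SENP1 enzyme, 20 pM final · Buffer or medium – Tris pH 8 buffer plus EDTA, NaCl, BME, BSA, NP40, catalase · Schedule – 50 min reaction at room temperature · Technique – FRET read of cyan and yellow fluorescence · Control set – no-enzyme wells low, DMSO-plus-enzyme wells high control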
SENP8 block-2 – SENP8 protease inhibition. actives 1.2% (n = 330,000). AID 2540. Q96LD8. inhibition, % at 10 µM. purified SENP8, Z-RLRGG-aminoluciferin cleavage, luminescence; in the data active = inhibition above about 50%
Platelet DG rel – platelet dense granule release activity | human platelet-rich plasma, SFLLRN dense granule ATP release, luminescence | inhibition, %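 (compounds screened at 7.5 µM in platelet-rich plasma)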 | actives 0.22% (n = 300,000) | AID 1663;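 active = mean replicate score, as percent of positive control, at or above 50; inconclusive = mean below 50 but at least one replicate at or above 50; inactive = mean and every replicate below 50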
SENP1 conf – SENP1 (human) inhibition, single concentration confirmation; shares compounds with SENP1 inh; recombinant SENP1, CyPet-SUMO1-YPet FRET cleavage; inhibition, % at 10 µM; actives 34% (n = 520); in the data active = inhibition mostly above about 35%, no sharp cut-off; inactive = mostly below about 32%
SENP1 kinetic – confirmation of human SENP1 SUMO protease inhibitors, kinetic. shares compounds with SENP1 inh. recombinant SENP1, CyPet-SUMO1-YPet FRET kinetic cleavage. inhibition, % at 10 µM. actives 26% (n = 520). AID 651690; in the data active = inhibition mostly above about 32%, no sharp cut-off; inactive = mostly below about 29%
Numbers stand for hits; n = inactive; u = inconclusive; x = no result shown.

SMILES	SENP8 block-1	SENP6 inh	SENP7 inh	SENP1 inh	SENP8 block-2	Platelet DG rel	SENP1 conf	SENP1 kinetic
NC(=O)CCCn1c(C(=O)c2cc(Cl)c(N)c(Cl)c2)c2ccc([N+](=O)[O-])cc2[n+]1[O-]	n	n	n	29.8	n	n	n	n
CC(=O)c1ccc(Sc2ccccc2N)c([N+](=O)[O-])c1	n	n	n	37	n	n	n	n
Nc1c2c(nc3ccc(Br)cc13)N(Cc1ccccc1)CC2	n	n	n	58.8	n	n	n	n
Cc1cc(OCc2cc(C(=O)NC3CCC3)no2)cc(C)c1Cl	n	n	n	n	n	n	x	x
COc1ccccc1NC(=O)c1cc2n(n1)C(C(F)(F)F)CC(c1ccc3c(c1)OCO3)N2 (stereo not given)	n	n	n	38.3	n	u	n	n
O=[N+]([O-])c1cccc(/C=N\N=C2c3ccccc3-c3ccccc32)c1O	n	n	n	n	n	n	x	x
COCCn1c(N)c(Sc2ccccc2)c(=O)[nH]c1=O	n	n	n	n	n	n	x	x
O=C(Cn1c(O)c(/C=C2\C=Nc3ccccc32)sc1=O)Nc1ccc2c(c1)OCO2	n	n	n	46.1	n	n	n	n
CCOC(=O)C1=C(C)N=c2sc(=Cc3cc(Cl)c(OCC(=O)O)c(Cl)c3)c(=O)n2C1c1cccc(OC)c1 (stereo not given)	n	x	x	52.3	x	x	51.1	35.4
CCn1c(/C=C/c2cc(Br)ccc2O)nc2ccccc2c1=O	n	n	n	77.9	n	n	36.5	n
Nc1c(C(=O)Nc2ccc(Cl)c(C(=O)O)c2)sc2nc3c(cc12)CCCC3	n	n	n	n	n	n	x	x
Nc1cc2nn(-c3ccccc3)nc2cc1Cl	n	x	x	n	x	n	x	x
Nc1cc([N+](=O)[O-])ccc1Nc1ccccc1	n	n	n	56.0	n	n	39.2	n
CCc1nc2ccc(C(=O)Nc3cc(-c4ccccc4)ccc3OC)cn2c1N(CC)Cc1cccc(Br)c1	n	x	x	n	x	x	x	x
O=C1C=C(Nc2ccc(Cl)cc2)C(=O)N1c1ccc(Cl)cc1	n	n	n	34.4	n	n	37.9	37.5
Cc1c(N2C(=O)/C(=C/c3ccc(N(C)C)cc3)N(C)C2=S)c(=O)n(-c2ccccc2)n1C	43.6	x	x	66.6	x	x	55.2	37.7
CCCn1nc2cc(C(=O)NCc3ccc(OC(F)(F)F)cc3)ccc2c1OCC	n	n	n	n	n	n	x	x
O=C(CN1C(=O)/C(=C\C=C\c2ccccc2)SC1=S)Nc1ccc(F)cc1	n	n	n	65.7	n	n	63.2	40.7
CN(C)NC(=S)Nc1ccc2nc(-c3ccccn3)c(-c3ccccn3)nc2c1	n	n	n	59.0	n	n	37.8	n
Brc1cccc(/C=N/Nc2nc(N3CCCCC3)nc(N3CCCCC3)n2)c1	x	n	n	x	n	n	x	x
COC(=O)c1ccc(NC(=O)c2ccccc2C(=O)Nc2ccc(C(=O)OC)cc2)cc1	n	n	n	n	n	n	x	x
C=CCOCCN1C(=O)C2C(c3ccccc3)C=CC(c3ccccc3)C2C1=O (stereo not given)	n	n	n	65.8	n	n	76.2	61.0
N#C/C(C(N)=O)=C1/SC(Cc2ccc(F)cc2)C(=O)N1c1ccccc1 (stereo not given)	n	n	n	70.2	n	n	n	n
O=C(CN1CCSC1=NCc1ccccc1)c1ccc(Cl)c(Cl)c1	n	n	n	40	n	n	n	n
Cc1cccc(C)c1NC(=O)C1C(c2ccccc2)=Nc2ccccc2N1C(=O)c1cnccn1 (stereo not given)	n	x	x	36.9	x	x	n	n
SMILES	SENP8 block-1	SENP6 inh	SENP7 inh	SENP1 inh	SENP8 block-2	Platelet DG rel	SENP1 conf	SENP1 kinetic
C=CCNc1nc(-c2ccc([N+](=O)[O-])cc2)cs1	n	n	n	50.1	n	n	n	n
CCOC(=O)c1c(C)[nH]c(N=Nc2ccccc2Cl)c1C	n	n	n	n	n	n	x	x
O=C1CCc2cc(S(=O)(=O)NCc3ccccc3)cc3c2N1CC3	n	n	n	n	n	x	x	x
COC12CC(=O)C(C(C)=O)=C(O)C1(C)c1c(O)c(C)c(O)c(C(C)=O)c1O2 (stereo not given)	n	x	x	32.5	x	x	n	n
COc1cc(CC(=O)Nc2ccc(S(=O)(=O)NC3=NCCCCC3)cc2)cc(OC)c1OC	n	n	n	n	n	n	x	x
COc1ccc(-c2ccc3c(c2)S(=O)(=O)c2cccc(C(=O)NCc4cc(C)oc4C(F)(F)F)c2C3=O)cc1OC	n	n	n	59.4	n	x	43.6	34.0
CCOP(=O)(NC(c1ccccc1)c1nc2ccccc2[nH]c1=O)OCC (stereo not given)	n	n	n	n	n	n	x	x
CN(C)c1ccc(/C=N/NC(=O)C(=O)/C=C2\NC3(CCCC3)Cc3ccccc32)cc1	n	n	n	53	n	n	37	n
Cc1ccc(C(=O)C=Cc2ccc3c(c2)OCO3)c(C)c1	n	x	x	n	x	x	x	x
CC1=C(C(=O)OC(C)C)C2(O)C(=O)c3ccccc3C2(O)N1 (stereo not given)	n	n	n	n	n	n	x	x
COc1ccc(NC(=S)Nc2ccc3nc(C)c(C)nc3c2)cc1	n	n	n	n	n	n	x	x
COCCN1C(=O)N[C@@H](c2ccccc2)[C@H](C(=O)OC)[C@H]1C	n	n	n	n	n	n	x	x
Cn1c(COc2ccccc2)nnc1SCC(=O)Nc1ccc2c(c1)OCO2	n	n	n	n	n	n	x	x
O=C(Cc1nn[nH]n1)Nc1ccc(F)cc1F	n	n	n	n	n	n	x	x
CCOc1ccc(N/C=C\C(=O)c2ccc3c(c2)OCO3)cc1	n	n	n	n	n	n	x	x
O=C1c2ccccc2CN2C(=O)c3ccccc3CN12	n	n	n	n	n	n	x	x
CCC(C(=O)Nc1cc(Cl)c(OC)cc1OC)c1ccccc1 (stereo not given)	n	n	n	n	n	n	x	x
NC(=O)CCC(NS(=O)(=O)c1ccc(Cl)cc1)C(=O)NCc1ccccc1 (stereo not given)	x	n	n	x	n	n	x	x
Nc1c(-c2ccc(C(F)(F)F)cc2)nc2ncccn12	n	x	x	52.9	x	x	n	n
Cc1nc2ccccc2c(=O)n1/N=C1\C(=O)N(C)c2ccccc21	x	n	n	x	n	n	x	x
O=C1C(Cl)=C(N2CCCC2)C(=O)N1c1ccc(F)cc1	n	n	n	35	n	n	n	n
Cc1cccc(C(=O)NN2C(=O)C3C(c4ccccc4)C=CC(c4ccccc4)C3C2=O)c1 (stereo not given)	n	n	n	64.0	n	n	n	n
